Screens (PubChem)
Shown are actives, neighbours in structure and some others; about 2.2% of the full set was active somewhere.
PKD1 inh – inhibitors of human PKD1 kinase, biochemical, fluorescence polarization | PKD1 kinase fluorescence polarization assay | Serine/threonine-protein kinase D1 (Homo sapiens), Q15139 | AID 797, 2007 | hit rate 0.056% among 200,000 | inhibition, % (no concentration beside the values); in the data active means inhibition above about 50%
C8 TRAIL sens – viability loss with TRAIL in NB7+C8 cells, primary screen, TRAIL sensitizer project, cell-based, ATPlite luminescence; hit rate 1% among 360,000; inhibition (viability loss, TRAIL sensitization), % at 10 µM;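 active means compounds causing at least 50% loss of cell viability in the single-dose screen, relative to plate controls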
PPC-1+TRAIL kill – compounds killing PPC-1 cancer cells with TRAIL present, primary screen, TRAIL potentiator project, ATPLite luminescence, uHTS; PPC-1 cells + TRAIL, ATPLite viability luminescence; cell killing (% activity), % at 4 µM or 5 µM; hit rate 0.41% among 220,000; AID 1443, 2008;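 active means cell killing above 50% in the first pass at 4 µM, then a duplicate retest at 5 µM averaging 50% or more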
FLuc stim CS – FLuc activators, initial screening, artefact control for FLuc-dependent activation tests, biochemical, ATPlite luminescence; activation factor at 10 µM; Luciferin 4-monooxygenase (Photinus pyralis), P08659; 200,000 tested, under 10 active; AID 1027, 2008; ATPlite luciferase biochemical, 10 min; 0 = ATP-free wells, 1 = DMSO control;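 active means luciferase activation factor, scaled between plate controls, of at least 2 with compound at 10 µM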
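assay system = Luciferase/luciferin detection reagent, cell-free biochemical luciferase assay | also added = ATP substrate | times = 10 min post-reagent at room temperature | measured by = luminescence from luciferase reaction | measure = luciferase activation, seen as luminescence increase over controls | benchmarks = low control with PBS replacing ATP, high control enzyme plus ATP without compound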
FLuc inh counter – firefly luciferase enzyme inhibitors, primary screen, artefact control for luciferase-based inhibitor screens, biochemical, luminescence, ATPLite; inhibition, % at 10 µM; AID 1006, 2008; 10 min; Luciferin 4-monooxygenase (Photinus pyralis), P08659; hit rate 1.5% among 200,000;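 active means inhibition above about 50% when tested at 10 µM, limit read from the data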
Wee1 stabilizer – Wee1 degradation inhibitors, primary screen, cell-based, HeLa, Wee1K328M-luciferase, luminescence; Wee1-like protein kinase (Homo sapiens), P30291; HeLa Luc-Wee1K328M stability; 100% = proteasome inhibitor MG132 effect; reporter increase, % at 5 µM; hit rate 1.2% among 220,000;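 active means activation above the mean of all tested compounds plus 3 SD, set per screening run, cut at about 8.8% in these data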;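 further: cells exposed to compound for 20 h before luminescence read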
Target sequence (P30291 whole entry K328M): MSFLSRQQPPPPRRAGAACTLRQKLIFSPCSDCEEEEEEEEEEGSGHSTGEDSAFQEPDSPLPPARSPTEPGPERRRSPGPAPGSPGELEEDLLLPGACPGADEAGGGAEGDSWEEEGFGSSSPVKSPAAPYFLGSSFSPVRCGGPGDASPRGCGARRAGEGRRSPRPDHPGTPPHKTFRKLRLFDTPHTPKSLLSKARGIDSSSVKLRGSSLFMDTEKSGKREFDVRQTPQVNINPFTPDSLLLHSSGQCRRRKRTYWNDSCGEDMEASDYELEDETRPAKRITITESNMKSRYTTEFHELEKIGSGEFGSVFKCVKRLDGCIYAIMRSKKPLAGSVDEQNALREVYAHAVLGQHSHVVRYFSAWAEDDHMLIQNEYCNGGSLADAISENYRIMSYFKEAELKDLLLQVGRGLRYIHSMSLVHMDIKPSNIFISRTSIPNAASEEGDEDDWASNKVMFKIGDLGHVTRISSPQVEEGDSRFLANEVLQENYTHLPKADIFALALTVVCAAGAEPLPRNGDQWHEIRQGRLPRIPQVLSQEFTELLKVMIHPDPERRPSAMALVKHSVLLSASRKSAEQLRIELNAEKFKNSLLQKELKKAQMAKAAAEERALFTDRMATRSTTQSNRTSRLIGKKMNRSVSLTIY
Numbers stand for hits; i = inactive; nt = no result given.

SMILES | PKD1 inh | C8 TRAIL sens | PPC-1+TRAIL kill | FLuc stim CS | FLuc inh counter | Wee1 stabilizer
CCOc1ccc(NC(=S)N2CCCC2)cc1 | nt | i | nt | nt | nt | nt
O=C1CN(C(=O)COc2ccc(Cl)c(Cl)c2)c2ccccc2N1 | nt | i | nt | nt | nt | nt
COCCn1c(-c2ccccc2)nc2ccccc21 | i | i | i | i | i | i
CCC1CCCCN1C(=O)COc1ccc(N(C)S(=O)(=O)c2ccc(C)cc2)cc1 (stereo not given) | nt | i | nt | nt | nt | nt
COc1ccc(-c2cc(C(=O)N3CCOCC3)no2)cc1 | nt | 51 | nt | nt | nt | nt
O=C(Nc1cccc(O)c1)c1cc(-c2ccccc2Cl)on1 | nt | 70 | nt | nt | nt | nt
COc1cccc2sc(N(CCCN(C)C)C(=O)c3ccc(S(=O)(=O)N4CCc5ccccc5C4)cc3)nc12 | nt | 82.9 | nt | nt | nt | nt
C=CCn1ccc(=NC=C(C#N)C#N)c2ccccc21 | nt | i | i | nt | nt | i
CC(OC(=O)c1ccccc1C(=O)N(C)c1ccccc1)C(=O)Nc1ccc(C(N)=O)cc1 (stereo not given) | nt | i | nt | nt | nt | nt
Cc1nn(-c2ccccc2)c(C)c1-c1cc(C(=O)N/N=C/c2ccc(O)cc2)[nH]n1 | nt | 50 | i | nt | nt | i
CCNC(=O)OCCC12CC3CC(CC(C3)C1)C2 | i | i | i | i | i | i
COc1ccc(OC(=O)COc2cc(C)ccc2C)cc1 | nt | i | nt | nt | nt | nt
COCCn1c(/C=C/c2ccccc2)nc2ccccc21 | i | i | i | i | 85.7 | i
O=Cc1nccc2ccccc12 | nt | i | nt | nt | nt | nt
Cc1ccc(C(=O)Nc2cccc(C(=O)N3CCOCC3)c2)cc1 | i | i | i | i | i | i
C=CCN=C1S/C(=C/c2cccc([N+](=O)[O-])c2)C(=O)N1CC=C | nt | i | i | nt | nt | 9.9
Cc1cccn2cc(-c3ccc(F)cc3)nc12 | i | i | i | i | 59 | i
Cc1cc(C)c(C(=O)Cn2nc(C)c([N+](=O)[O-])c2C)cc1C | i | i | i | i | i | 10.4
N#CCC(=O)Nc1ccc(C(=O)OCC(=O)C23CC4CC(CC(C4)C2)C3)cc1 | nt | i | nt | nt | nt | nt
CCCCc1ccc(NC(=O)CSc2nnc(C)c(=O)n2N)cc1 | nt | i | nt | nt | nt | nt
CC(C)(C)OC(=O)N/N=C/c1c[nH]c2ccccc12 | i | i | i | i | 53.7 | i
CC1CCN(c2nc3ccc(C(=O)O)cc3s2)CC1 | i | i | i | i | 58 | i
CN(C)c1ccc(N/C=C/C(=O)c2ccc(F)cc2)cc1 | i | i | i | i | 58.0 | i
O=C1c2ccccc2S(=O)(=O)c2cc(N3CCOCC3)ccc21 | nt | 66 | nt | nt | nt | nt
CC(Sc1ccccc1)C(=O)N1CCN(S(=O)(=O)c2ccccc2C(F)(F)F)CC1 (stereo not given) | nt | i | nt | nt | nt | nt
SMILES | PKD1 inh | C8 TRAIL sens | PPC-1+TRAIL kill | FLuc stim CS | FLuc inh counter | Wee1 stabilizer
O=C(OCC12CC3CC(CC(C3)C1)C2)c1ccc(NCc2cc(O)ccc2O)cc1 | nt | 92.5 | nt | nt | nt | nt
Cc1ccc(-c2nc3cc(Cl)ccc3o2)cc1 | i | i | i | i | 86 | i
c1csc(-c2ccc3ccccc3n2)c1 | i | i | i | i | i | i
C/C(=N\NC(=O)c1ccn[nH]1)c1cn(C)nc1C | i | i | i | i | 54 | i
CCN(Cc1ccncc1)Cc1nc(CC2CC2)no1 | i | i | i | i | i | i
CC1(N(O)/C=C2\C=CC=CC2=O)CCCCC1=O (stereo not given) | nt | i | i | nt | nt | i
CC1CCN(C(=O)COC(=O)c2n[nH]c3ccccc23)CC1 | i | i | i | i | 55 | i
Cc1ccc(-c2nc3cc(NC(=O)C(C)C)ccc3o2)cc1C | i | i | i | i | 56 | i
Cc1cc(NS(C)(=O)=O)c(=O)n(Cc2cccc(C(F)(F)F)c2)c1 | nt | i | nt | nt | nt | nt
O=C(/C=C/Nc1ccccc1F)c1cccs1 | i | 87 | 50 | i | 95 | i
CCc1ccc(OCC(=O)N/N=C(\C)c2ccc(-n3ccnc3)cc2)cc1 | i | i | i | i | 72.3 | i
O=c1c(Br)ccc(Br)cc1Br | nt | 93 | nt | nt | nt | nt
CCOc1ccccc1NC(=O)c1ccc(S(=O)(=O)N2CCOCC2)cc1 | i | i | i | i | i | 10.6
COc1ccc(F)cc1S(=O)(=O)Nc1ccncc1 | nt | i | nt | nt | nt | nt
O=C(N/N=C/c1ccnc2ccccc12)c1ccccc1O | nt | i | nt | nt | nt | nt
Fc1ccccc1N1CCN(c2nc(-c3cccs3)nc3ccccc23)CC1 | i | i | i | i | i | i
COc1cc(NC(=O)c2cc(-c3ccc4c(c3)OCO4)on2)cc(OC)c1OC | nt | i | nt | nt | nt | nt
COc1ccc(C(=O)Nc2ccccc2C(=O)Nc2ccccc2C(=O)O)cc1 | nt | 59 | nt | nt | nt | nt
O=C(NNC(=O)c1ccc2[nH]c(=O)c(=O)[nH]c2c1)c1cccc(Br)c1 | nt | i | nt | nt | nt | nt
Cc1cc(C(=O)COC(=O)c2ccc[nH]c2=O)c(C)n1-c1ccc(F)cc1 | i | 52 | i | i | 79 | i
COc1cc(/C=N/N2C(=O)c3ccccc3C2=O)ccc1O | i | i | i | i | 56.9 | i
Cn1c(-c2ccccc2)cc2onc(-c3ccccc3)c2c1=O | nt | 81 | nt | nt | nt | nt
Cc1ccccc1C(=O)NNS(=O)(=O)c1ccc(F)cc1 | nt | i | nt | nt | nt | nt
COc1ccc(/C=C2\CCCC3C2=NN(C(=O)CSc2ncn[nH]2)C3c2ccc(OC)cc2)cc1 (stereo not given) | i | i | i | i | i | i
O=C(O)C12CC3CC(C1)CC(n1ncc(NCc4ccco4)c(Cl)c1=O)(C3)C2 | nt | i | i | nt | nt | 10
SMILES | PKD1 inh | C8 TRAIL sens | PPC-1+TRAIL kill | FLuc stim CS | FLuc inh counter | Wee1 stabilizer
COc1ccc(CNC[C@@H](CCCCN(C)Cc2ccc(OC)cc2)N2C[C@H](c3ccccc3)N(CCc3ccc(Cl)c(Cl)c3)C(=O)C2=O)cc1 | i | 89 | i | i | i | i
O=C(Nc1ccsc1C(=O)O)c1ccccc1 | nt | i | nt | nt | nt | nt
COc1ccccc1NC(=O)c1ccc(S(=O)(=O)N2CCOCC2)cc1 | i | i | i | i | i | i
COCc1cc(=O)[nH]c(Nc2nc3ccc(C)cc3o2)n1 | i | i | i | i | i | 8.9
CC(C)C(=O)Nc1ccc(-c2nc3cccnc3o2)cc1 | i | i | i | i | 67 | i
CC(=O)C1=C(C)OC(N)=C(C#N)C1c1ccncc1 (stereo not given) | i | i | i | i | i | i
O=C(NCCc1ccc(F)cc1)Nc1ccccc1Cl | nt | i | nt | nt | nt | nt
